Bioassay records from PubChem BioAssay.
LANA-H2B inh = blocks KSHV LANA binding to histone H2A/H2B | Q9QR71 | cell-free LANA-H2A/H2B peptide, fluorescence polarization | inhibition, % (no concentration beside the values) | hit rate 0.6% among 320,000; in the data active means inhibition mostly above about 10%, no sharp cut-off; inactive means mostly below about 6.7%
CSN inh = CSN deneddylation inhibition; Q92905; Purified CSN, SCF-Nedd8-OG deneddylation, fluorescence polarization; inhibition, % at 12.5 µM; hit rate 0.38% among 360,000; AID 651999;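 active means pattern-corrected inhibition above about 35%, with an unprinted fluorescence ratio check between 0.5 and 1.5, limit read from the data, passing the limit was not always enough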;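 further: 0% = enzyme with substrate and 100% = substrate without enzyme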
Target sequence (Q92905 whole entry, looked up, one chain of several): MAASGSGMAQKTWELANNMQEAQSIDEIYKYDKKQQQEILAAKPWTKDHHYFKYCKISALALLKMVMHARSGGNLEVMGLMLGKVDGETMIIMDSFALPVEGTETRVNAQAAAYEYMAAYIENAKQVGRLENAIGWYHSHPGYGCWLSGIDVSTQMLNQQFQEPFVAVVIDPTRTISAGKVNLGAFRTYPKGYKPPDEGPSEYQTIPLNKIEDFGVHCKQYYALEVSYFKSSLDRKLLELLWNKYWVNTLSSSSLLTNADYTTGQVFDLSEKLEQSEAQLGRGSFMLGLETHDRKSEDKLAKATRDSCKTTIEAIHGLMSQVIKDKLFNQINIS
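Test system: Human Csn5 produced in HEK293T cells | Compound: 12.5 µM single point | Times: 90 min, room temperature | Signal: Fluorescence polarization readout | Read-out basis: % inhibition of substrate cleavage by Csn5 | Controls: no-enzyme wells high, enzyme-with-substrate wells low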
ZTA counter = ZTA (EBV) inhibition in EBNA-1 counter-screen; hit rate 0.15% among 320,000; AID 2234; ZTA-DNA binding, fluorescence polarization; inhibition, % at 11 µM; in the data active means inhibition above about 33%
EBNA-1 inh = blocks EBNA-1 binding to DNA; EBNA-1 DNA binding, fluorescence polarization; inhibition, % at 14.8 µM; hit rate 0.34% among 300,000; AID 1950; in the data active means inhibition above about 28%
HNF4A DNA FP = change in binding of human HNF4 alpha to DNA | P41235 | HNF4a-FITC DNA binding, fluorescence polarization, 1 h | activity change, % at 10 µM | hit rate 0.3% among 360,000 | AID 1224865; in the data active means activity change above about 30%, passing the limit was not always enough
Bfl-1 A1 inh = inhibitors of the anti-apoptotic protein A1, read as caspase activation; MEF A1-2A-BIM cells, Caspase-Glo 3/7 luminescence, 3 h; percent of clofoctol response, vehicle zero; caspase activation, % (test concentration not listed); hit rate 0.066% among 330,000; AID 2462;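 active means over half of replicate activation scores above 10%, or exactly half above 10 with the replicate mean above 10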
EBNA-1 inh conf = EBNA-1 (EBV) inhibition, confirmation | shares compounds with EBNA-1 inh | Recombinant EBNA-1 DBD, Cy5-DNA fluorescence polarization | inhibition, % at 14.8 µM | hit rate 35% among 830 | AID 2292;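 active means mean inhibition across replicates above a set limit taken from the earlier primary screen, cut at about 28% in these data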;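 further: plate controls were EBNA-1 protein with DMSO for no effect and wells lacking EBNA-1 for full effect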
ZTA counter trip = blocks Epstein-Barr virus ZTA in triplicate, EBNA-1 counter-screen | shares compounds with EBNA-1 inh | Zta-ZRE DNA binding, Cy5 fluorescence polarization | inhibition, % at 11.1 µM | 830 tested, under 10 active | AID 2328;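 active means mean inhibition over triplicates above a set limit taken from the primary EBNA-1 screen, cut at about 37% in these data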;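 further: purified full length Zta protein with Cy5 labeled ZRE DNA probe; 0% = Zta with DMSO and 100% = wells lacking Zta protein; inhibitors lower polarization by freeing the labeled DNA probe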
* = called active by the depositor; x = no result given. Most compounds without a hit are left out; they make up all but 1.5% or so of the library.

SMILES | LANA-H2B inh | CSN inh | ZTA counter | EBNA-1 inh | HNF4A DNA FP | Bfl-1 A1 inh | EBNA-1 inh conf | ZTA counter trip
Cc1ccc(S(=O)(=O)N(C)C)cc1NC(=O)COC(=O)CCCOc1ccccc1 | -11.3 | -1.3 | -8.4 | 72.3* | -1.0 | -0.7 | -8.6 | -1.4
C=CCn1c(SCC(=O)Nc2ccccc2OC)nc2c([nH]c3ccccc32)c1=O | -0.4 | 3.5 | -5.8 | 40.3* | -5.8 | 0.2 | 4.7 | 3.6
Cc1ccc(Nc2nc(NCC3CCCO3)nc(N)c2[N+](=O)[O-])cc1C (stereo not drawn) | 3.5 | 1.4 | 8.4 | 122.1* | -6.5 | -0.7 | 109.7* | 16.2
O=C1N/C(=C\c2ccccc2)C(O)=C1C=NCc1ccccc1 | x | 7.8 | -6.2 | 33.3* | 0.8 | 0.8 | 9.9 | 8.6
COc1ccc(C(=O)C2CCCN(Cc3cn[nH]c3-c3ccccc3)C2)cc1OC (stereo not drawn) | 4.8 | 1.2 | 2.9 | -7.0 | -2.0 | -0.6 | x | x
O=C(CSc1n[nH]c(-c2ccco2)n1)Nc1sc2c(c1C(=O)Nc1ccccc1)CCCC2 | -2.4 | 5.8 | 19.8 | 36.3* | 6.2 | -0.4 | 20.1 | 8.3
CNc1nc(-c2c[nH]c3ccccc23)cs1 | 2.4 | 11.4 | 31.3 | 9.2 | 5.7 | -1.3 | x | x
O=C(C(=O)N1CCN(c2ccccc2)CC1)c1ccccc1 | x | 0.7 | x | x | 3.1 | x | x | x
CCOC(=O)c1sc(N2C(=O)C(O)=C(C(=O)c3ccc(C)o3)C2c2cccc([N+](=O)[O-])c2)nc1C (stereo not drawn) | 0.8 | 6.4 | 23.1 | 32.7* | -3.0 | -0.7 | 17.0 | -20.4
COCCCNC(=O)c1c(N)n(-c2ccc(S(N)(=O)=O)cc2)c2nc3ccccc3nc12 | 3.5 | -0.3 | 24.6 | 113.5* | -1.9 | 0.5 | 64.8* | -12.8
COCCCNC(=O)c1ccc(Cn2c(=O)c3ccccc3n(Cc3ccccc3C#N)c2=O)cc1 | -2.6 | 3.3 | 6.4 | 32.5* | -2.6 | 0.3 | 11.2 | 0.7
COc1ccccc1CN1C(=O)[C@@H]2C(CC(N)=O)NC3(C(=O)Nc4c3ccc(Cl)c4C)[C@@H]2C1=O (stereo partly drawn) | -0.7 | 2.6 | 7.8 | 28.2* | 3.7 | -0.2 | 48.7* | -6.6
CCOc1cc(C(=O)OCC(=O)c2c(N)n(C)c(=O)n(C)c2=O)cc(OCC)c1OCC | x | 4.3 | -1.0 | 76.0* | 2.9 | x | 61.0* | 1.2
CC(=O)c1cccc(NC(=O)c2ccc(-c3ccccc3[N+](=O)[O-])o2)c1 | -3.0 | -2.2 | 7.6 | 35.7* | 2.1 | -1.4 | 3.7 | 17.1
COc1ccccc1/C=C/C(=O)OCC(=O)c1c(N)n(C)c(=O)n(C)c1=O | 2.0 | -13.6 | -4.2 | 48.2* | -2.7 | -0.9 | 26.4 | 7.8
CNC(=O)c1ccsc1NC(=O)CS(=O)(=O)c1ccc(Cl)cc1 | 3.9 | 0.2 | -7.2 | -5.7 | -0.8 | 0.2 | x | x
COc1ccc(C(=O)c2sc3nc(-c4ccc(OC)cc4)ccc3c2N)cc1 | -2.9 | 4.1 | -9.7 | 1.8 | 15.9 | 0.7 | x | x
CCOc1c(Cl)cc(/C=C/C(=O)N(CC)CC(=O)NCc2cccs2)cc1OC | -1.5 | 1.2 | 6.8 | -14.1 | 3.1 | 1.3 | x | x
COC(=O)c1ccc(CN(C)S(=O)(=O)c2cccs2)cc1 | 1.2 | 0.0 | -11.3 | -0.2 | 1.8 | 0.4 | x | x
COc1cccc(/C=N/NC(=O)C(=O)Nc2ccccc2OC(F)(F)C(F)F)c1 | 7.3 | 1.0 | 12.5 | 30.0* | 2.4 | 0.5 | 24.3 | 5.1
O=C(CSc1nnc(SCc2ccc(Cl)cc2)s1)N/N=C/c1c(Cl)cccc1Cl | 0.6 | 0.0 | -15.0 | 35.3* | -0.3 | 0.2 | -0.4 | -6.3
Cc1ccc(-n2ncc(C(=O)N3CCc4ccccc4C3)c2NC(=O)c2ccco2)cc1C | 3.5 | 1.8 | -11.3 | -10.5 | 0.4 | 0.6 | x | x
Cc1ccc(NC(=O)C2CCN(S(=O)(=O)c3ccc4c(c3)NC(=O)C(C)S4)CC2)cc1Cl (stereo not drawn) | -5.2 | 0.4 | -10.0 | 2.7 | 5.4 | -0.1 | x | x
